ChEMBL document CHEMBL1138568, “Design and synthesis of 5-alkoxy-[1,2,4]triazolo[4,3-a]quinoline derivatives with anticonvulsant activity” (Eur J Med Chem, 2009)

Tests used:
Mus musculus [1] = test: Anticonvulsant activity in ip dosed C57B/6 mouse assessed as protection against maximal electroshock-induced seizure after 30 mins; format: functional; conditions: C57B/6, ip, 0.5 h
[2] = Neurotoxicity in ip dosed C57B/6 mouse after 30 mins by rotarod test; format: toxicity, organism-based; conditions: in vivo
Method in brief: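 Rotarod: 30 min after ip compound in polyethylene glycol-400, mice were placed on a 1-inch knurled plastic rod turning at 6 rpm for 1 min. Neurotoxicity was scored as failure to keep balance in each of three trials.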

Mus musculus [3] = species: Mus musculus; test: Protective index, ratio of TD50 for neurotoxicity in C57B/6 mouse to ED50 for anticonvulsant activity in C57B/6 mouse; format: functional
Method in brief: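 Protective index computed as TD50 (rotarod, 30 min after ip dosing in polyethylene glycol-400) divided by ED50 in the maximal electroshock test at 30 min, both values from dose-response plots analysed with the NINDS program.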

Mus musculus [4] = test: Anticonvulsant activity in C57B/6 mouse assessed as protection against strychnine-induced tonic seizure at 300 mg/kg, ip administered 30 mins before strychnine challenge measured after 30 mins; format: ADME, organism-based; parameters: dose 300 mg/kg, route intraperitoneal; conditions: in vivo, 0.5 h
Method in brief: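 Mice given test compound ip in polyethylene glycol-400; 30 min later strychnine chlorhydrate in saline (1.2 mg/mL, 1 mL/kg) injected sc, a dose set by dose-percent effect curve to convulse 100% of animals. Mice held in individual cages and observed 30 min for convulsions.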

Mus musculus [5] = test: Anticonvulsant activity in ip dosed C57B/6 mouse assessed as protection against pentylenetetrazole-induced clonic seizure administered 30 mins before pentylenetetrazole challenge measured after 30 mins; format: ADME, organism-based; conditions: C57B/6, ip, 0.5 h
Method in brief: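 Pentylenetetrazole 85 mg/kg sc, a dose set by dose-percent effect curve to give clonic seizures in 100% of mice, injected 30 min after ip compound in polyethylene glycol-400.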

Mus musculus [6] = test: Anticonvulsant activity in ip dosed C57B/6 mouse assessed as protection against 3-mercaptopropionic acid-induced tonic seizure administered 30 mins before 3-mercaptopropionic acid challenge measured after 1 hrs; format: ADME, organism-based; conditions: C57B/6, ip
Method in brief: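 Test compound given ip in polyethylene glycol-400; 30 min later 3-mercaptopropionic acid 40 mg/kg in saline injected sc. ED50 taken as the dose preventing tonic convulsions in 50% of treated mice.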

Mus musculus [7] = test: Anticonvulsant activity in ip dosed C57B/6 mouse assessed as protection against isoniazid-induced tonic seizure administered 30 mins before isoniazide challenge measured after 1 hrs; format: ADME, organism-based; conditions: C57B/6, ip
Mus musculus [8] = test: Anticonvulsant activity in ip dosed C57B/6 mouse assessed as protection against thiosemicarbazide-induced tonic seizure administered 30 mins before thiosemicarbazide challenge measured after 1 hrs; format: ADME, organism-based; conditions: C57B/6, ip

SMILES: Fc1cccc(COc2cc3nncn3c3ccccc23)c1
- ED50 (Mus musculus [1]): > 100 mg/kg

SMILES: CCCOc1cc2nncn2c2ccccc12
- TD50 at 0.5 h [2]: 94.7 mg/kg
- Ratio TD50/ED50 (Mus musculus [3]): 1.4
- ED50 (Mus musculus [1]): 65.7 mg/kg

SMILES: Fc1ccccc1COc1cc2nncn2c2ccccc12
- TD50 at 0.5 h [2]: 228 mg/kg
- Ratio TD50/ED50 (Mus musculus [3]): 9
- ED50 (Mus musculus [1]): 25.4 mg/kg

SMILES: CCCCCCCOc1cc2nncn2c2ccccc12
- TD50 at 0.5 h [2]: 110 mg/kg
- Ratio TD50/ED50 (Mus musculus [3]): 1.6
- ED50 (Mus musculus [1]): 68.2 mg/kg

SMILES: COc1cc2nncn2c2ccccc12
- TD50 at 0.5 h [2]: 102 mg/kg
- Ratio TD50/ED50 (Mus musculus [3]): 1.1
- ED50 (Mus musculus [1]): 93 mg/kg

SMILES: Cc1ccc(COc2cc3nncn3c3ccccc23)cc1
- ED50 (Mus musculus [1]): > 100 mg/kg

SMILES: NC(=O)N1c2ccccc2C=Cc2ccccc21 [CARBAMAZEPINE]
- TD50 at 0.5 h [2]: 76.1 mg/kg
- Activity (Mus musculus [4]): Not Active
- ED50 (Mus musculus [5]): 11.4 mg/kg
- ED50 (Mus musculus [6]): 13.7 mg/kg
- Ratio TD50/ED50 (Mus musculus [3]): 6.4
- ED50 (Mus musculus [7]): 22.8 mg/kg
- ED50 (Mus musculus [8]): 19.7 mg/kg
- ED50 (Mus musculus [1]): 11.8 mg/kg

SMILES: Clc1ccccc1COc1cc2nncn2c2ccccc12
- ED50 (Mus musculus [1]): > 100 mg/kg

SMILES: CCOc1cc2nncn2c2ccccc12
- TD50 at 0.5 h [2]: 131 mg/kg
- Ratio TD50/ED50 (Mus musculus [3]): 1.4
- ED50 (Mus musculus [1]): 91.3 mg/kg

SMILES: c1ccc(COc2cc3nncn3c3ccccc23)cc1
- TD50 at 0.5 h [2]: 274 mg/kg
- Activity (Mus musculus [4]): Not Active
- ED50 (Mus musculus [5]): 27.4 mg/kg
- ED50 (Mus musculus [6]): 9.5 mg/kg
- Ratio TD50/ED50 (Mus musculus [3]): 12
- ED50 (Mus musculus [7]): 38 mg/kg
- ED50 (Mus musculus [8]): 19 mg/kg
- ED50 (Mus musculus [1]): 22.8 mg/kg

SMILES: CCCCCOc1cc2nncn2c2ccccc12
- TD50 at 0.5 h [2]: 63.4 mg/kg
- Ratio TD50/ED50 (Mus musculus [3]): 2.6
- ED50 (Mus musculus [1]): 24.5 mg/kg

SMILES: CCCCOc1cc2nncn2c2ccccc12
- TD50 at 0.5 h [2]: 54.8 mg/kg
- Ratio TD50/ED50 (Mus musculus [3]): 1.5
- ED50 (Mus musculus [1]): 36.7 mg/kg

SMILES: Fc1ccc(COc2cc3nncn3c3ccccc23)cc1
- ED50 (Mus musculus [1]): > 100 mg/kg

SMILES: Clc1ccc(COc2cc3nncn3c3ccccc23)cc1
- ED50 (Mus musculus [1]): > 100 mg/kg

SMILES: CCCCCCOc1cc2nncn2c2ccccc12
- TD50 at 0.5 h [2]: 110 mg/kg
- Ratio TD50/ED50 (Mus musculus [3]): 5.8
- ED50 (Mus musculus [1]): 19 mg/kg

SMILES: Clc1ccc(COc2cc3nncn3c3ccccc23)c(Cl)c1
- ED50 (Mus musculus [1]): > 100 mg/kg

SMILES: Clc1cccc(Cl)c1COc1cc2nncn2c2ccccc12
- ED50 (Mus musculus [1]): > 100 mg/kg

SMILES: Brc1ccccc1COc1cc2nncn2c2ccccc12
- ED50 (Mus musculus [1]): > 100 mg/kg

SMILES: c1ccc(COc2ccc3c(c2)CCc2nncn2-3)cc1
- Ratio TD50/ED50 (Mus musculus [3]): 3.5

SMILES: Fc1ccc(COc2ccc3c(c2)CCc2nncn2-3)cc1
- ED50 (Mus musculus [1]): 11.1 mg/kg

SMILES: Brc1ccc(COc2cc3nncn3c3ccccc23)cc1
- ED50 (Mus musculus [1]): > 100 mg/kg

SMILES: CCCCCCCCOc1cc2nncn2c2ccccc12
- ED50 (Mus musculus [1]): > 100 mg/kg
